Measured values taken from ChEMBL document CHEMBL3244368, “[3-(1,4-Cyclohexadienyl)-L-alanine,8-lysine]vasopressin: synthesis and some pharmacological properties” (J Med Chem, 1979).
Starred links: 1 amine or outer side, 2 acyl side, 3 side chain; linkers in the order of their positions; H or OH if unused. Non-standard residues stand in square brackets, D forms with d. Residues, ends and D or L forms follow the SMILES beside them. *: point of attachment. X1 = O=C([C@H](CC1=CCC=CC1)N[*:1])[*:2]; Tos = Cc1ccc(S(=O)(=O)*)cc1; Cbz = O=C(OCc1ccccc1)*; Bn = c1ccc(C*)cc1

How the values were obtained:
[1] = Stability of the compound in potassium phosphate buffer at pH 7 assessed as hydrolysis by measuring DiHPe level in presence of alpha-amylase preparation and cyclohexadiene
[2] = Stability of the compound in 0.2 M potassium phosphate buffer at […] assessed as hydrolysis by measuring Tyr level in presence of alpha-amylase preparation and cyclohexadiene; format: ADME
Method in brief: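 Aspergillus oryzae α-amylase preparation, 1 mg per 0.9 µmol peptide, in potassium phosphate buffer pH 7, with 1,4-cyclohexadiene (10 µL) and toluene, under N2, 37 °C, 17 h. Adjusted to pH 2.2 for amino acid analysis. Phe from a control of constituent amino acids plus enzyme subtracted to give Phe in residue 3.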

[3] = Stability of the compound in 0.2 M potassium phosphate buffer at pH 7.7 assessed as hydrolysis by measuring Asn/Gln level in presence of alpha-amylase preparation; format: ADME
[4] = Stability of the compound in potassium phosphate buffer at pH 7 assessed as hydrolysis by measuring Phe level in presence of alpha-amylase preparation
[5] = Stability of the compound in potassium phosphate buffer at pH 7 assessed as hydrolysis by measuring DiHPe level in presence of alpha-amylase preparation
[6] = Stability of the compound in potassium phosphate buffer at pH 7 assessed as hydrolysis by measuring Phe level in presence of alpha-amylase preparation and cyclohexadiene
[7] = Stability of the compound in 0.2 M potassium phosphate buffer at pH 7.7 assessed as hydrolysis by measuring Tyr level in presence of alpha-amylase preparation; format: ADME
[8] = Stability of the compound in 0.2 M potassium phosphate buffer at pH 7.7 assessed as hydrolysis by measuring Gly level in presence of alpha-amylase preparation; format: ADME

`Cc1ccc(S(=O)(=O)NCCCC[C@H](NC(=O)[C@@H]2CCCN2C(=O)[C@H](CSCc2ccccc2)NC(=O)[C@H](CC(N)=O)NC(=O)[C@H](CCC(N)=O)NC(=O)[C@H](CC2=CCC=CC2)NC(=O)[C@H](Cc2ccc(OCc3ccccc3)cc2)NC(=O)[C@H](CSCc2ccccc2)NC(=O)OCc2ccccc2)C(=O)NCC(N)=O)cc1` (Cbz-C(Bn)Y(Bn)[X1]QNC(Bn)PK(Tos)G-NH2) gave a Drug degradation [1] of 52.4 mol%, a Drug degradation [2] of 73 mol% and a Drug degradation [3] of 67 mol%. The Drug degradation [4] was 3.9 mol%, the Drug degradation [5] was 57.6 mol% and the Drug degradation [6] was 4.4 mol%. It also gave a Drug degradation [7] of 77 mol% and a Drug degradation [8] of 18 mol%.
